GalR3 antag = human GalR3 antagonism; O60755; HEK293 GalR3-CNG cAMP membrane potential fluorescence; galR3 body fused to GalR1 C-terminus; inhibition, % at 3 µM; 360,000 tested, 0.44% active; AID 651719;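 active = inhibition above the screen-wide average plus 3 SD, cut at about 13% in these data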;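 also: forskolin and galanin both at EC90 stimulate the cells; cAMP rise reported by CNG channel membrane potential dye signal; 0% = forskolin plus galanin with DMSO and 100% = forskolin alone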
Target sequence (O60755 1-299 limits assumed): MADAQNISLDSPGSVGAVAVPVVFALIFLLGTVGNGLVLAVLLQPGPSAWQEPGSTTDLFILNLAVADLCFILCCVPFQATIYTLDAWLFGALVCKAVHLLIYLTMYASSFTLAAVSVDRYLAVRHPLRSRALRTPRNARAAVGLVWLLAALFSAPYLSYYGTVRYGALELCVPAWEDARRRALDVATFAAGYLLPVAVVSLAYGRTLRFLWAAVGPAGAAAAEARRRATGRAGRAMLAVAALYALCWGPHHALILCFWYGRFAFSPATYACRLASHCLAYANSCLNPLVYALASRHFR
697 NFkB inh = inhibitors of the PMA/ionomycin-induced NF-kB reporter in 697 B cells | 697 B-cell NF-kB luciferase reporter, 16 h | AID 435022 | 330,000 tested, 0.33% active | inhibition, % at 4 µM; in the data active = inhibition above about 35%
Jurkat NFkB inh = lowers PMA/ionomycin-induced NF-kB signal in Jurkat cells. PMA/ionomycin-induced NF-kB luciferase reporter, luminescence. inhibition, % at 4 µM. 330,000 tested, 0.53% active; in the data active = inhibition above about 50%
Gli-Sufu block = Gli-Sufu pathway antagonism; Sufu-KO-LIGHT fibroblasts, Gli luciferase reporter luminescence; inhibition, % at 5 µM; 340,000 tested, 0.74% active; AID 588413;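 active = inhibition above about 55%, limit read from the data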;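 also: 0% = DMSO-treated cells and 100% = wells with medium but no cells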
NR2E3 ag-1 = agonists of human nuclear receptor NR2E3; 320,000 tested, 0.12% active; Q9Y5X4; inhibition of corepressor binding, % at 4.78 µM; AID 2300; GST-NR2E3/biotin-RetCOR TR-FRET, 1536-well;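 active = percent inhibition above the cutoff of mean plus 3 SD of all tested compounds, set per screening campaign, cut at about 20% in these data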;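 also: 0% = DMSO wells and 100% = biotin wells as full block of FRET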
Target sequence (Q9Y5X4 whole entry, looked up): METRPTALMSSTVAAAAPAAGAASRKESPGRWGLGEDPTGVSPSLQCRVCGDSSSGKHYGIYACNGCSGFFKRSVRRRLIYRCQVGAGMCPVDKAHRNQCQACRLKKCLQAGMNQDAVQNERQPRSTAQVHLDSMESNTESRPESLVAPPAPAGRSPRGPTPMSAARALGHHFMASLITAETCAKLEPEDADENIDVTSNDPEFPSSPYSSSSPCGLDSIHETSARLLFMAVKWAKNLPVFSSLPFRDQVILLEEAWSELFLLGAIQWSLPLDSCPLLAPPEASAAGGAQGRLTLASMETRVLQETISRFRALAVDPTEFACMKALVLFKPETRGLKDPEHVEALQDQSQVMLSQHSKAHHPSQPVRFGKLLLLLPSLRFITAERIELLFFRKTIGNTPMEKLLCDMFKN
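Format: 1536-well format; test system: GST-NR2E3 and biotin-RetCOR proteins; read-out basis: percent inhibition of TR-FRET ratio; timing: 5 h incubation at 4 °C; detection: time-resolved FRET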
NR2E3 ag-2 = agonists of human NR2E3 nuclear receptor. Q9Y5X4. CHO-S Gal4-NCOR/VP16-NR2E3 two-hybrid, luciferase. inhibition of corepressor binding, % at 3.98 µM. 360,000 tested, 0.35% active. AID 602229;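 active = inhibition above the mean of all tested compounds plus 3 SD, cut at about 70% in these data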;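 also: 0% = DMSO with NR2E3 transfected cells and 100% = cells lacking NR2E3 construct; higher means lower luciferase signal from less NR2E3 corepressor binding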
NR2E3 ag confirm = confirmation of human NR2E3 agonists. shares compounds with NR2E3 ag-2. AID 624378. CHO-S mammalian two-hybrid NR2E3-NCOR, luciferase luminescence. inhibition, % at 3.98 µM. 2,300 tested, 51% active;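 active = average inhibition above a cutoff equal to the mean inhibition of all tested compounds plus one SD, cut at about 70% in these data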;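 also: 0% = DMSO in NR2E3 cells and 100% = DMSO in cells lacking NR2E3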
VP16 counter = reduces GAL4-VP16 reporter signal in NR2E3 counterscreen. shares compounds with NR2E3 ag-2. 2,300 tested, 29% active. CHO-S GAL4-VP16 luciferase reporter, luminescence. inhibition, % at 3.98 µM;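 active = mean inhibition above a cutoff equal to the average over all tested compounds plus one standard deviation, cut at about 70% in these data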;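 also: luciferase from a UAS reporter driven by GAL4-VP16 transactivation; 0% = DMSO with VP16-transfected cells and 100% = DMSO with cells lacking VP16; higher means less reporter light so more repression of VP16 activity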
Numbers without * were called inactive; nt = no result shown. Most compounds without a hit are left out; they make up all but 1.8% or so of the library.

SMILES	GalR3 antag	697 NFkB inh	Jurkat NFkB inh	Gli-Sufu block	NR2E3 ag-1	NR2E3 ag-2	NR2E3 ag confirm	VP16 counter
CCCCCn1cc(CCC(=O)Nc2ccc(N(C)c3ccccn3)cc2)c2ccccc21	-8.8	nt	nt	nt	nt	nt	nt	nt
COc1cccc2[nH]c3c(N4CC(C)CC(C)C4)ncnc3c12 (stereo not drawn)	nt	-38.7	-7.6	nt	nt	nt	nt	nt
CN1CCN(S(=O)(=O)c2cccc(C(=O)Oc3ccccc3Cl)c2)CC1	0.5	11.7	9.1	-1.8	-1.9	-24.7	nt	nt
O=C(NCc1cccnc1)/C(=C\c1ccc(-c2ccc(Cl)c(Cl)c2)o1)S(=O)(=O)c1ccccc1	5.6	nt	nt	10.0	0.9	91.6*	98.9*	35.5
CCc1[nH]nc(C(=O)N2CCCC(C(=O)c3cccc(C(F)(F)F)c3)C2)c1C (stereo not drawn)	-2.4	-25.3	0.5	48.8	-3.9	49.0	19.9	31.3
CCN1C(=O)N(C(C)=O)[C@@H]2C[C@H](C(=O)N3CCCC3)[C@H](C)[C@H](c3ccccc3)C[C@@H]21	-5.2	nt	nt	nt	nt	nt	nt	nt
C[C@@H]1CN([C@@H](C)CO)C(=O)c2cc(NC(=O)Nc3ccc4c(c3)OCO4)ccc2O[C@H]1CN(C)S(=O)(=O)c1cn(C)cn1	-4.4	9.4	5.5	-1.6	nt	-25.0	nt	nt
O=C(COc1ccccc1F)Nc1ccc2c(c1)OCCO2	-6.4	-30.2	-77.8	47.5	3.7	73.5*	9.5	-5.9
COC(=O)[C@]12C[C@H](CC(=O)N3CCN(C(=O)c4ccco4)CC3)C(=O)N(Cc3ccc4c(c3)OCO4)C1=C[C@H](COCc1ccccc1)O[C@@H]2C	-6.0	nt	nt	nt	nt	nt	nt	nt
Cc1ccc(Nc2c(-c3ccccn3)nc3ccc(C)cn23)cc1	-2.9	-14.7	-4.5	19.1	-1.9	56.3	97.2*	61.2
CCCOc1cccc(-c2cc(C(=O)N/N=C/c3ccccn3)c3ccccc3n2)c1	-2.9	-21.4	21.9	35.7	nt	-34.9	nt	nt
O=C1NC(=O)C(c2ccc(F)cc2)N1 (stereo not drawn)	-4.1	-30.0	-25.3	29.0	3.9	106.7*	-5.4	6.9
COc1ccc(CCOC(=O)c2ccc(N)c([N+](=O)[O-])c2)cc1	2.6	-26.8	2.0	3.1	3.8	50.1	25.9	45.6
CC(C)(C)c1ccc(-n2ncc3c2CCCC3NC(=O)CCn2cncn2)cc1 (stereo not drawn)	-3.7	-31.1	0.5	8.4	0.6	25.4	nt	nt
COc1ccc(S(=O)(=O)Nc2ccc(Cc3ccncc3)cc2)cc1C	nt	-29.6	26.6	36.6	1.5	61.2	47.0	49.5
N#Cc1ccccc1NC(=O)C(=O)NCCCN1CCCC1=O	-2.9	-14.9	7.1	-17.3	0.7	-34.5	nt	nt
COc1cc(NC(=O)N[C@@H](Cc2c[nH]c3ccccc23)C(=O)O)c(C(=O)O)cc1OC	-9.9	-7.2	-15.0	6.1	nt	-22.0	nt	nt
N=c1c(S(=O)(=O)c2ccccc2)cc2c(=O)n3ccccc3nc2n1Cc1ccco1	-1.1	4.9	-6.1	1.9	3.7	-18.6	nt	nt
O=S(=O)(c1ccc(F)cc1)N1CCN(CC(O)COCC2CCCO2)CC1 (stereo not drawn)	2.8	22.2	6.1	-3.2	nt	5.4	nt	nt
COCCn1c(C)cc(C(=O)COc2ccc(C)nc2[N+](=O)[O-])c1C	-2.7	-7.2	14.7	6.7	-0.1	63.1	76.9*	43.8
COc1ccc(CN(C)C(=O)c2cccc(S(=O)(=O)N3CCN(c4ccccc4)CC3)c2)c(OC)c1OC	-6.5	-36.7	16.9	47.9	5.1	54.5	83.2*	64.3
COc1ccc(C2=Nn3c(nnc3-c3ccccc3F)SC2)cc1OCC1CC1	1.2	-33.1	18.1	14.8	nt	-29.3	nt	nt
COc1cnc(-c2ccccn2)nc1Sc1ccc(C)cc1	-8.7	-19.9	-4.9	4.5	0.7	94.0*	42.0	29.7
O=C(COC(=O)c1cc([N+](=O)[O-])ccc1N1CCOCC1)Nc1ccc(Cl)cn1	-3.5	-3.1	29.0	-20.6	-1.1	78.3*	82.1*	27.6
COc1ccc(C2=Nc3ccccc3NC(=O)C2N(Cc2ccccc2)C(=O)C2=NNC(=O)CC2)cc1 (stereo not drawn)	-5.5	nt	nt	nt	nt	-8.3	nt	nt
SMILES	GalR3 antag	697 NFkB inh	Jurkat NFkB inh	Gli-Sufu block	NR2E3 ag-1	NR2E3 ag-2	NR2E3 ag confirm	VP16 counter
CC(=NNC(=S)Nc1ccccc1)c1ccccn1	-5.1	nt	nt	nt	nt	84.9*	-28.8	-14.9
O=C(NCc1cccc(C(F)(F)F)c1)c1[nH]c(C(F)(F)F)nc1-c1ccccc1	nt	nt	nt	nt	nt	91.0*	59.2	27.4
CN(C(=O)COc1cc(=O)n(C)c2ccccc12)c1ccc(Cl)cc1	-0.1	15.9	5.2	2.8	1.7	-7.9	nt	nt
COc1cc2c(C(=O)N3CCN(c4cccc(Cl)c4)CC3)cn(C)c(=O)c2cc1OC	-6.5	-31.5	36.5	-27.8	1.7	-24.2	nt	nt
O=C(/C=C(\Nc1ccccc1)c1ccccc1)c1ccccc1	1.3	nt	nt	nt	nt	nt	nt	nt
O=C(Nc1ccc(-n2ccc(C(F)(F)F)n2)cc1)Nc1cccc(Cl)c1	-8.9	-39.0	-31.8	nt	-1.5	81.6*	98.6*	75.5*
O=C(N/N=C/c1cc(Cl)cc([N+](=O)[O-])c1O)c1cccc(S(=O)(=O)N2CCOCC2)c1	1.2	-0.1	14.3	-4.8	nt	3.7	nt	nt
COc1cccc(C=NNC(=S)NC2CC3CCC2C3)c1O (stereo not drawn)	-7.0	nt	nt	nt	nt	nt	nt	nt
Cc1cc(C(=O)COC(=O)c2ccc3c(c2)OCO3)c(C)n1Cc1cccs1	-5.5	-8.9	-3.5	19.4	2.5	89.8*	77.2*	74.8*
O=C1c2ccccc2C(=O)N1Nc1ccccc1	-4.0	14.2	8.6	-26.3	0.7	58.3	18.8	20.1
CCCc1cc(=O)oc2cc(C)cc(OCC(=O)Nc3ccccn3)c12	-7.8	-3.1	2.9	9.1	0.9	-3.5	nt	nt
C=CC[n+]1c(-c2ccc(Cl)cc2Cl)csc1Nc1ccc(NC(C)=O)cc1	-6.4	-71.4	3.1	46.6	-2.8	68.2	73.2*	56.4
COc1ccccc1NC(=O)OC[C@@H]1CSCCS(=O)(=O)N1	-3.3	nt	nt	nt	nt	nt	nt	nt
Cc1cn([C@H]2C[C@H](O)[C@@H](CNCc3cc(Br)ccc3OCc3ccccc3)O2)c(=O)[nH]c1=O	-6.8	nt	nt	nt	nt	-2.9	nt	nt
O=C(Nc1cc(S(=O)(=O)N2CCCCC2)ccc1Cl)c1ccccc1NS(=O)(=O)c1ccc(F)cc1	-4.0	nt	nt	51.1	-0.1	95.9*	99.1*	85.3*
COc1ccc(N2C(=O)c3[nH]nc(-c4ccccc4)c3C2c2cccc(C(F)(F)F)c2)cc1 (stereo not drawn)	-6.1	nt	nt	nt	nt	nt	nt	nt
Cc1csc2c(N3CCN(C(=O)Nc4ccc(Cl)c(Cl)c4)CC3)ncnc12	0.5	0.6	30.7	18.1	2.8	81.0*	97.4*	84.3*
CC(C)=Cc1oc2ccc([N+](=O)[O-])cc2c1N1CC(C)OC(C)C1 (stereo not drawn)	-7.0	-0.2	2.3	7.7	1.8	-5.1	nt	nt
COc1ccc(NC(=O)/C(Cl)=C(/Cl)S(=O)(=O)Cc2ccccc2)cn1	-3.8	nt	nt	19.6	nt	82.8*	98.2*	26.6
COc1cccc(CNC(=O)[C@H]2CCCN2C(=O)[C@H]2CCCN2C(=O)c2cccc3ccccc23)c1	-4.2	nt	nt	nt	nt	nt	nt	nt
COc1ccc(NS(=O)(=O)c2ccc3c(c2)Cc2ccccc2-3)cn1	-4.1	-9.4	4.6	4.7	1.4	85.2*	92.8*	76.7*
CC1Cc2ccccc2N1C(=O)c1cccnc1 (stereo not drawn)	-5.8	23.1	14.8	-2.1	2.6	-4.8	nt	nt

Screens (PubChem BioAssay)
